# From ChEMBL document CHEMBL1136049, “Synthesis of syn- and anti-1-amino-3-[18F]fluoromethyl-cyclobutane-1-carboxylic acid (FMACBC), potential PET ligands for tumor detection” (J Med Chem, 2002)
# Columns and labels:
# Rattus norvegicus [1] = species on record: Rattus norvegicus; assay: Radioactivity distribution in brain of normal fischer rat after injection of anti-[18F]FMACBC after 120 min.; format: ADME, organism-based; conditions: in vivo, 2 h
# How it was run: (§1)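 Male Fischer 344 rats (200–250 g), normal, fed ad libitum, given ~85 μCi of 18F tracer in 0.3 mL sterile water IV through a tail vein catheter. Anesthesia was ketamine:xylazine IM. Groups of four were killed at 5, 30, 60 and 120 min. Tissues were weighed and gamma-counted against dose standards, decay-corrected, and expressed as mean % injected dose per gram.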
# Rattus norvegicus [2] = species on record: Rattus norvegicus; assay: Radioactivity distribution in testis of normal fischer rat after injection of syn-[18F]-FMACBC after 120 min.; format: ADME, organism-based; conditions: in vivo, 2 h
# How it was run: (§2)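 Normal male Fischer 344 rats (200–250 g) were anesthetised with ketamine:xylazine i.m. and given about 85 μCi tracer in 0.3 mL sterile water via a tail vein catheter. Groups of four were killed at 5, 30, 60 and 120 min. Selected tissues were weighed and gamma counted with dose standards, decay-corrected, and expressed as mean %ID/g.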
# Rattus norvegicus [3] = species on record: Rattus norvegicus; assay: Radioactivity distribution in muscle of normal fischer rat after injection of syn-[18F]-FMACBC after 5 min.; format: ADME, organism-based, Muscle tissue; conditions: in vivo; how it was run: as §2
# Rattus norvegicus [4] = species on record: Rattus norvegicus; assay: Radioactivity distribution in muscle of normal fischer rat after injection of syn-[18F]-FMACBC after 120 min.; format: ADME, organism-based, Muscle tissue; conditions: in vivo, 2 h; how it was run: as §2
# Rattus norvegicus [5] = species on record: Rattus norvegicus; assay: Radioactivity distribution in kidney of tumor-bearing fischer rat after injection of anti-[18F]FMACBC after 120 min; format: ADME, organism-based; conditions: in vivo, 2 h
# How it was run: (§3)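 Male Fischer 344 rats carrying intracranial rat 9L gliosarcoma, made by stereotaxic injection of 4 × 10^4 cells 17–19 days before. Awake restrained rats received ~35 μCi of 18F tracer in 0.3 mL sterile water IV by tail vein and were killed at 5, 60 or 120 min, n = 3–5. Tissues were weighed, gamma-counted, decay-corrected and expressed as % injected dose per gram.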
# Rattus norvegicus [6] = species on record: Rattus norvegicus; assay: Radioactivity distribution in bone of tumor-bearing fischer rat after injection of syn-[18F]-FMACBC after 60 min; format: ADME, organism-based, Bone element; conditions: in vivo, 1 h; how it was run: as §3
# Rattus norvegicus [7] = species on record: Rattus norvegicus; assay: Radioactivity distribution in pancreas of normal fischer rat after injection of anti-[18F]FMACBC after 30 min.; format: ADME, organism-based; conditions: in vivo, 0.5 h; how it was run: as §2
# Rattus norvegicus [8] = species on record: Rattus norvegicus; assay: Radioactivity distribution in testis of normal fischer rat after injection of syn-[18F]-FMACBC after 5 min.; format: ADME, organism-based; conditions: in vivo; how it was run: as §2
# Rattus norvegicus [9] = species on record: Rattus norvegicus; assay: Radioactivity distribution in spleen of normal fischer rat after injection of anti-[18F]FMACBC after 120 min.; format: ADME, organism-based; conditions: in vivo, 2 h; how it was run: as §2
# Rattus norvegicus [10] = species on record: Rattus norvegicus; assay: Radioactivity distribution in liver of normal fischer rat after injection of syn-[18F]-FMACBC after 120 min.; format: ADME, organism-based; conditions: in vivo, 2 h; how it was run: as §1
# Rattus norvegicus [11] = species on record: Rattus norvegicus; assay: Radioactivity distribution in kidney of tumor-bearing fischer rat after injection of syn-[18F]-FMACBC after 60 min; format: ADME, organism-based; conditions: in vivo, 1 h; how it was run: as §3
# Rattus norvegicus [12] = species on record: Rattus norvegicus; assay: Radioactivity distribution in lung of tumor-bearing fischer rat after injection of syn-[18F]-FMACBC after 60 min; format: ADME, organism-based; conditions: in vivo, 1 h
# How it was run: (§4)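 Male Fischer 344 rats with intracranial 9L gliosarcoma (4 × 10^4 cells stereotaxically implanted; used 17–19 days after implantation). About 35 μCi tracer in 0.3 mL sterile water was given by tail vein to awake, restrained rats. Rats were killed at 5, 60 or 120 min. Tissues, tumor and contralateral brain were weighed and gamma counted, decay-corrected, and expressed as %ID/g; n = 3–5 per time point.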
# Rattus norvegicus [13] = species on record: Rattus norvegicus; assay: Radioactivity distribution in liver of normal fischer rat after injection of syn-[18F]-FMACBC after 30 min.; format: ADME, organism-based; conditions: in vivo, 0.5 h; how it was run: as §1
# Rattus norvegicus [14] = species on record: Rattus norvegicus; assay: Radioactivity distribution in kidney of tumor-bearing fischer rat after injection of syn-[18F]-FMACBC after 5 min; format: ADME, organism-based; conditions: in vivo; how it was run: as §3
# Rattus norvegicus [15] = species on record: Rattus norvegicus; assay: Radioactivity distribution in spleen of normal fischer rat after injection of anti-[18F]FMACBC after 60 min.; format: ADME, organism-based; conditions: in vivo, 1 h; how it was run: as §2
# Rattus norvegicus [16] = species on record: Rattus norvegicus; assay: Radioactivity distribution in brain of normal fischer rat after injection of syn-[18F]-FMACBC after 120 min.; format: ADME, organism-based; conditions: in vivo, 2 h; how it was run: as §1
# Rattus norvegicus [17] = species on record: Rattus norvegicus; assay: Radioactivity distribution in liver of normal fischer rat after injection of anti-[18F]FMACBC after 5 min.; format: ADME, organism-based; conditions: in vivo; how it was run: as §1
# Rattus norvegicus [18] = species on record: Rattus norvegicus; assay: Radioactivity distribution in brain of tumor-bearing fischer rat after injection of syn-[18F]-FMACBC after 60 min; format: ADME, organism-based; conditions: in vivo, 1 h; how it was run: as §3
# Rattus norvegicus [19] = species on record: Rattus norvegicus; assay: Radioactivity distribution in muscle of normal fischer rat after injection of anti-[18F]FMACBC after 5 min.; format: ADME, organism-based, Muscle tissue; conditions: in vivo; how it was run: as §2
# Rattus norvegicus [20] = species on record: Rattus norvegicus; assay: Radioactivity distribution in muscle of normal fischer rat after injection of anti-[18F]FMACBC after 60 min.; format: ADME, organism-based, Muscle tissue; conditions: in vivo, 1 h; how it was run: as §2
# Rattus norvegicus [21] = species on record: Rattus norvegicus; assay: Radioactivity distribution in pancreas of normal fischer rat after injection of anti-[18F]FMACBC after 60 min.; format: ADME, organism-based; conditions: in vivo, 1 h; how it was run: as §2
# Rattus norvegicus [22] = species on record: Rattus norvegicus; assay: Radioactivity distribution in muscle of tumor-bearing fischer rat after injection of syn-[18F]-FMACBC after 60 min; format: ADME, organism-based, Muscle tissue; conditions: in vivo, 1 h; how it was run: as §4
# Rattus norvegicus [23] = species on record: Rattus norvegicus; assay: Radioactivity distribution in liver of normal fischer rat after injection of anti-[18F]FMACBC after 60 min.; format: ADME, organism-based; conditions: in vivo, 1 h; how it was run: as §1
# Rattus norvegicus [24] = species on record: Rattus norvegicus; assay: Radioactivity distribution in heart of normal fischer rat after injection of syn-[18F]-FMACBC after 5 min.; format: ADME, organism-based; conditions: in vivo; how it was run: as §1
# Rattus norvegicus [25] = species on record: Rattus norvegicus; assay: Radioactivity distribution in kidney of tumor-bearing fischer rat after injection of syn-[18F]-FMACBC after 120 min; format: ADME, organism-based; conditions: in vivo, 2 h; how it was run: as §3
# Rattus norvegicus [26] = species on record: Rattus norvegicus; assay: Radioactivity distribution in testis of tumor-bearing fischer rat after injection of syn-[18F]-FMACBC after 60 min; format: ADME, organism-based; conditions: in vivo, 1 h; how it was run: as §4
# Rattus norvegicus [27] = species on record: Rattus norvegicus; assay: Radioactivity distribution in blood of tumor-bearing fischer rat after injection of syn-[18F]-FMACBC after 5 min; format: ADME, organism-based; conditions: in vivo; how it was run: as §3
# Rattus norvegicus [28] = species on record: Rattus norvegicus; assay: Radioactivity distribution in kidney of normal fischer rat after injection of anti-[18F]FMACBC after 30 min.; format: ADME, organism-based; conditions: in vivo, 0.5 h; how it was run: as §1
# Rattus norvegicus [29] = species on record: Rattus norvegicus; assay: Radioactivity distribution in blood of normal fischer rat after injection of anti-[18F]FMACBC after 120 min.; format: ADME, organism-based; conditions: in vivo, 2 h; how it was run: as §1
# Rattus norvegicus [30] = species on record: Rattus norvegicus; assay: Radioactivity distribution in brain of tumor-bearing fischer rat after injection of anti-[18F]FMACBC after 5 min; format: ADME, organism-based; conditions: in vivo; how it was run: as §3
# Rattus norvegicus [31] = species on record: Rattus norvegicus; assay: Radioactivity distribution in testis of normal fischer rat after injection of anti-[18F]FMACBC after 5 min.; format: ADME, organism-based; conditions: in vivo; how it was run: as §2
# Rattus norvegicus [32] = species on record: Rattus norvegicus; assay: Radioactivity distribution in testis of tumor-bearing fischer rat after injection of anti-[18F]FMACBC after 120 min; format: ADME, organism-based; conditions: in vivo, 2 h; how it was run: as §4
# Rattus norvegicus [33] = species on record: Rattus norvegicus; assay: Radioactivity distribution in liver of tumor-bearing fischer rat after injection of syn-[18F]-FMACBC after 120 min; format: ADME, organism-based; conditions: in vivo, 2 h; how it was run: as §4
# Rattus norvegicus [34] = species on record: Rattus norvegicus; assay: Radioactivity distribution in blood of normal fischer rat after injection of syn-[18F]-FMACBC after 5 min.; format: ADME, organism-based; conditions: in vivo; how it was run: as §1
# Rattus norvegicus [35] = species on record: Rattus norvegicus; assay: Radioactivity distribution in testis of normal fischer rat after injection of syn-[18F]-FMACBC after 60 min.; format: ADME, organism-based; conditions: in vivo, 1 h; how it was run: as §2
# Rattus norvegicus [36] = species on record: Rattus norvegicus; assay: Radioactivity distribution in tumor of tumor-bearing fischer rat after injection of anti-[18F]FMACBC after 60 min; format: ADME, organism-based; conditions: in vivo, 1 h; how it was run: as §4
# Rattus norvegicus [37] = species on record: Rattus norvegicus; assay: Radioactivity distribution in bone of normal fischer rat after injection of syn-[18F]-FMACBC after 120 min.; format: ADME, organism-based, Bone element; conditions: in vivo, 2 h; how it was run: as §1
# Rattus norvegicus [38] = species on record: Rattus norvegicus; assay: Radioactivity distribution in heart of tumor-bearing fischer rat after injection of syn-[18F]-FMACBC after 60 min; format: ADME, organism-based; conditions: in vivo, 1 h; how it was run: as §3
# Rattus norvegicus [39] = species on record: Rattus norvegicus; assay: Radioactivity distribution in lung of tumor-bearing fischer rat after injection of syn-[18F]-FMACBC after 120 min; format: ADME, organism-based; conditions: in vivo, 2 h; how it was run: as §4
# Rattus norvegicus [40] = species on record: Rattus norvegicus; assay: Radioactivity distribution in bone of normal fischer rat after injection of syn-[18F]-FMACBC after 30 min.; format: ADME, organism-based, Bone element; conditions: in vivo, 0.5 h; how it was run: as §1
# Rattus norvegicus [41] = species on record: Rattus norvegicus; assay: Radioactivity distribution in pancreas of tumor-bearing fischer rat after injection of syn-[18F]-FMACBC after 5 min; format: ADME, organism-based; conditions: in vivo; how it was run: as §4
smiles,measurement,setting,value
N[C@]1(C(=O)O)C[C@@H](CF)C1,ID/g,Rattus norvegicus [1],0.25%
same,ID/g,Rattus norvegicus [2],0.22%
same,ID/g,Rattus norvegicus [3],0.46%
same,ID/g,Rattus norvegicus [4],0.6%
same,ID/g,Rattus norvegicus [5],0.79%
same,ID/g,Rattus norvegicus [6],0.12%
same,ID/g,Rattus norvegicus [7],4.13%
same,ID/g,Rattus norvegicus [8],0.32%
same,ID/g,Rattus norvegicus [9],0.47%
same,ID/g,Rattus norvegicus [10],0.52%
same,ID/g,Rattus norvegicus [11],0.42%
same,ID/g,Rattus norvegicus [12],0.31%
same,ID/g,Rattus norvegicus [13],0.37%
same,ID/g,Rattus norvegicus [14],0.59%
same,ID/g,Rattus norvegicus [15],0.48%
same,ID/g,Rattus norvegicus [16],0.21%
same,ID/g,Rattus norvegicus [17],0.81%
same,ID/g,Rattus norvegicus [18],0.23%
same,ID/g,Rattus norvegicus [19],0.46%
same,ID/g,Rattus norvegicus [20],0.61%
same,ID/g,Rattus norvegicus [21],3.83%
same,ID/g,Rattus norvegicus [22],0.54%
same,ID/g,Rattus norvegicus [23],0.47%
same,ID/g,Rattus norvegicus [24],0.63%
same,ID/g,Rattus norvegicus [25],0.34%
same,ID/g,Rattus norvegicus [26],0.22%
same,ID/g,Rattus norvegicus [27],0.44%
same,ID/g,Rattus norvegicus [28],0.67%
same,ID/g,Rattus norvegicus [29],0.31%
same,ID/g,Rattus norvegicus [30],0.17%
same,ID/g,Rattus norvegicus [31],0.24%
same,ID/g,Rattus norvegicus [32],0.23%
same,ID/g,Rattus norvegicus [33],0.25%
same,ID/g,Rattus norvegicus [34],0.53%
same,ID/g,Rattus norvegicus [35],0.23%
same,ID/g,Rattus norvegicus [36],2.5%
same,ID/g,Rattus norvegicus [37],0.32%
same,ID/g,Rattus norvegicus [38],0.44%
same,ID/g,Rattus norvegicus [39],0.26%
same,ID/g,Rattus norvegicus [40],0.32%
same,ID/g,Rattus norvegicus [41],3.19%
